As a reminder, the MIC is the smallest concentration in the dilution series that meets the test's criterion for growth inhibition. Usually IC50 stands for the concentration at which inhibition is half-maximal.

Consider 11 compounds from ChEMBL document CHEMBL2057145, “Development of novel antibacterial agents against methicillin-resistant Staphylococcus aureus” (Bioorg Med Chem, 2012).

Test [1] concerns Staphylococcus aureus. Nature of the test: Antibacterial activity against Staphylococcus aureus ATCC 29213 after 24 hrs by broth microdilution method. The note with it: ATCC 29213, 24 h. Format: functional. (Broth dilution looks for growth in wells or tubes with falling amounts of substance.)
Test [2] is described as follows: Selectivity ratio of IC50 for human HT-29 cells to MIC for Staphylococcus aureus ATCC 29213. It counts as functional. The essentials:
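Ratio of HT-29 IC50 (MTT assay, 24 h exposure) to MIC against S. aureus ATCC 29213 (CLSI broth microdilution, 24 h, 37 °C).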

For another test, the system named is HT-29. Nature of the test: Antiproliferative activity against human HT-29 cells after 24 hrs by MTT assay. Format: cell-based. The note with it: HT-29, 24 h. The essentials:
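HT-29 human colon adenocarcinoma cells seeded at 1 × 10⁴ cells/well in RPMI 1640 with 10% FBS and 10 µg/mL gentamicin, left overnight at 37 °C, 5% CO₂. Medium then replaced with medium holding test agents (final DMSO 0.1%; DMSO-only controls), at least 6 wells per condition, for 24 h. Viability read by MTT (0.5 mg/mL, 2 h, 37 °C), DMSO solubilization, absorbance 570 nm.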
(Tetrazolium assays rely on reduction of a dye to a coloured formazan, in cell work by metabolically active cells.)

Test [3] has as its system Staphylococcus epidermidis. As to the kind of experiment: Antibacterial activity against Staphylococcus epidermidis ATCC 35984 after 24 hrs by broth microdilution method. It counts as functional. Particulars: RP62A.
Another test relates to Staphylococcus hominis. Nature of the test: Antibacterial activity against Staphylococcus hominis ATCC 27844 after 24 hrs by broth microdilution method. Particulars: ATCC 27844, 24 h. Format: functional.
Test [4] has as its system Staphylococcus aureus. Nature of the test: Antibacterial activity against methicillin-resistant Staphylococcus aureus ATCC 33592 after 24 hrs by broth microdilution method. Format: functional. The note with it: ATCC 33592, 24 h. The essentials: (§1)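 CLSI broth microdilution. Bacteria grown overnight on LB agar, suspended in PBS, then exposed to test agents at 0.25 to 64 µg/mL in triplicate. Incubation 37 °C for 24 h. MIC is the lowest concentration with no visible bacterial growth. DMSO stocks diluted in culture medium to a final DMSO of 0.1%.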

For test [5], the system named is Staphylococcus saprophyticus. Nature of the test: Antibacterial activity against Staphylococcus saprophyticus ATCC 15305 after 24 hrs by broth microdilution method. Format: functional. Particulars: ATCC 15305, 24 h.
Test [6] concerns Staphylococcus haemolyticus. Nature of the test: Antibacterial activity against Staphylococcus haemolyticus ATCC 29970 after 24 hrs by broth microdilution method. Format: functional. The note with it: ATCC 29970, 24 h.
Test [7] concerns Staphylococcus lugdunensis. As to the kind of experiment: Antibacterial activity against Staphylococcus lugdunensis isolate NTUH after 24 hrs by broth microdilution method. It counts as functional.
The test system of test [8] is Staphylococcus aureus. Nature of the test: Antibacterial activity against methicillin-resistant Staphylococcus aureus expressing […] subtype VT after 24 hrs by broth microdilution method. It counts as functional. In a few lines: as §1
In test [9] the test system is Staphylococcus intermedius. As to the kind of experiment: Antibacterial activity against Staphylococcus intermedius ATCC 29663 after 24 hrs by broth microdilution method. It counts as functional. Particulars: ATCC 29663, 24 h.
Test [10] deals with Staphylococcus epidermidis. As to the kind of experiment: Antibacterial activity against Staphylococcus epidermidis ATCC 12228 after 24 hrs by broth microdilution method. Format: functional. Particulars: ATCC 12228, 24 h.
The test system of test [11] is Staphylococcus aureus. As to the kind of experiment: Antibacterial activity against methicillin-resistant Staphylococcus aureus ATCC 49476 after 24 hrs by broth microdilution method. Particulars: ATCC 49476, 24 h.
Test [12] concerns Staphylococcus aureus. As to the kind of experiment: Antibacterial activity against Staphylococcus aureus ATCC 12598 after 24 hrs by broth microdilution method. Format: functional. Particulars: ATCC 12598, 24 h. The essentials:
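CLSI broth microdilution. Incubation 37 °C for 24 h. MIC is the lowest concentration with no visible bacterial growth. DMSO stocks diluted in culture medium to a final DMSO of 0.1%.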

Test [13] relates to Staphylococcus aureus. As to the kind of experiment: Bactericidal activity against Staphylococcus aureus ATCC 29213 assessed as decrease in bacterial count at 2 to 8 times compound MIC by time-kill assay. Format: functional, organism-based. The note with it: TDE = time-dependent effect. In a few lines: (§2)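 S. aureus ATCC 29213 at 5 × 10⁵ CFU/mL in CAMHB exposed to test agents at 2-, 4- and 8-fold MIC, in triplicate. DMSO-matched medium served as control. At successive times, aliquots serially diluted in PBS and plated on LB agar (37 °C, 16 h). Counts given as CFU/mL, mean ± SD (n = 3); 99.9% killing used as reference.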

Test [14] has as its system Staphylococcus aureus. Nature of the test: Bactericidal activity against Staphylococcus aureus ATCC 29213 assessed as decrease in bacterial count at 8 times compound MIC after 24 hrs by time-kill assay. It counts as functional. On the set-up: scale not given: the % may be the effect or the level left. The essentials:
as §2

Values after ≈ are worked out from the molar mass of the structure shown.

Turning to `NCC(=O)Nc1ccc(-n2nc(C(F)(F)F)cc2-c2ccc3c(c2)oc2ccccc23)cc1`, the MIC (with Staphylococcus aureus [1]; in test [3]) was 4 µg/mL (≈ 8.88 µM) in each case. In addition, the Ratio in test [2] is given as 1.6. The compound further gave an IC50 in the test on HT-29 of 6.5 µg/mL (≈ 14.4 µM).

`NCCCC[C@H](N)C(=O)Nc1ccc(-n2nc(C(F)(F)F)cc2-c2ccc3c(ccc4ccccc43)c2)cc1`: the Ratio in [2] is 4.9. In the test on HT-29, this compound gave a 50% inhibitory concentration (IC50) of 19.5 µg/mL (≈ 36.7 µM).

On to `NCC(=O)Nc1ccc(-n2nc(C(F)(F)F)cc2-c2ccc3c(ccc4ccccc43)c2)cc1` [AR-12], for which the MIC (against Staphylococcus aureus [1]; in test [3]) was 4 µg/mL (≈ 8.69 µM) throughout. Moreover, the Ratio in [2] stood at 0.9.

As to `NCCC(=O)Nc1ccc(-n2nc(C(F)(F)F)cc2-c2ccc3c(ccc4ccccc43)c2)cc1`, the minimal inhibitory concentration (MIC) (with Staphylococcus aureus [1]; in test [3]) was 4 µg/mL (≈ 8.43 µM) in each case. Besides, the Ratio in test [2] is recorded as 1.5. Besides, the IC50 with HT-29 turned out to be 6 µg/mL (≈ 12.6 µM).

For `NCCCC[C@@H](N)C(=O)Nc1ccc(-n2nc(C(F)(F)F)cc2-c2ccc3c(ccc4ccccc43)c2)cc1`, the minimum inhibitory concentration (MIC) (against Staphylococcus aureus [1]; in [3]) was 4 µg/mL (≈ 7.52 µM) in each case. The Ratio in test [2] worked out at 0.8.

As to `NS(=O)(=O)c1ccc(-n2nc(C(F)(F)F)cc2-c2ccc(-c3ccc(Cl)cc3)cc2)cc1`, the minimal inhibitory concentration (MIC) with Staphylococcus aureus [1] was 4 µg/mL (≈ 8.37 µM); in test [3], 8 µg/mL (≈ 16.7 µM). In addition, in test [2], the Ratio came to 3.1. The compound further returned an IC50 with HT-29 of 12.5 µg/mL (≈ 26.2 µM).

In the case of `NS(=O)(=O)Nc1ccc(-n2nc(C(F)(F)F)cc2-c2ccc3cc4ccccc4cc3c2)cc1`, the MIC in the test with Staphylococcus hominis is 2 µg/mL (≈ 4.15 µM); against Staphylococcus aureus [4], 2 µg/mL (≈ 4.15 µM); in [5], 8 µg/mL (≈ 16.6 µM); in test [6] it was 16 µg/mL (≈ 33.2 µM); in [7], 4 µg/mL (≈ 8.29 µM); against Staphylococcus aureus [8] it was 2 µg/mL (≈ 4.15 µM). Moreover, the MIC in [9] is 4 µg/mL (≈ 8.29 µM); in test [10], 2 µg/mL (≈ 4.15 µM); in the test with Staphylococcus aureus [11], 2 µg/mL (≈ 4.15 µM). Besides, in test [2], the Ratio is reported as 2.8. In the test with HT-29, 11 µg/mL (≈ 22.8 µM) corresponded to half-maximal inhibition (IC50).

For the compound `NCCC(=O)Nc1ccc(-n2nc(C(F)(F)F)cc2-c2ccc3c(c2)oc2ccccc23)cc1`, the MIC (against Staphylococcus aureus [1]; in [3]) was 4 µg/mL (≈ 8.61 µM) each time. In test [2], the Ratio is reported as 1.8.

Consider `NS(=O)(=O)Nc1ccc(-n2nc(C(F)(F)F)cc2-c2ccc(-c3ccc(Br)cc3)cc2)cc1`, for which the MIC in the test on Staphylococcus aureus [4] is 1 µg/mL (≈ 1.86 µM); against Staphylococcus aureus [1] it was 1 µg/mL (≈ 1.86 µM); against Staphylococcus aureus [12], 1 µg/mL (≈ 1.86 µM); in [7], 2 µg/mL (≈ 3.72 µM); with Staphylococcus aureus [8] it was 1 µg/mL (≈ 1.86 µM); in test [9], 2 µg/mL (≈ 3.72 µM). Besides, the minimum inhibitory concentration (MIC) (in [10]; with Staphylococcus aureus [11]) was 1 µg/mL (≈ 1.86 µM) throughout. For the same compound, in test [2], the Ratio is 10.

Regarding `NC(=O)c1ccc(-n2nc(C(F)(F)F)cc2-c2c3ccccc3cc3ccccc23)cc1`, the MIC came out at 4 µg/mL (≈ 9.27 µM) against Staphylococcus aureus [4]; 2 µg/mL (≈ 4.64 µM) in the test on Staphylococcus aureus [1]; 2 µg/mL (≈ 4.64 µM) in test [3]; 4 µg/mL (≈ 9.27 µM) in [7]; 4 µg/mL (≈ 9.27 µM) in test [9]. Besides, the Activity entry in the test with Staphylococcus aureus [13] is “tde”; in the test on Staphylococcus aureus [14] it was 99.14%. The Ratio in test [2] was 6. This compound also yielded an IC50 in the test with HT-29 of 12 µg/mL (≈ 27.8 µM).

Consider `NCCC(=O)Nc1ccc(-n2nc(C(F)(F)F)cc2-c2ccc(-c3ccc(C(F)(F)F)cc3)cc2)cc1`, for which the MIC (in the test on Staphylococcus aureus [1]; in test [3]) was 4 µg/mL (≈ 7.72 µM) throughout. In test [2], the Ratio stood at 1.1. The compound further had a half-maximal inhibitory concentration (IC50) with HT-29 of 4.2 µg/mL (≈ 8.1 µM).
